Results taken from ChEMBL document CHEMBL1126811, “Fluorinated and iodinated dopamine agents: D2 imaging agents for PET and SPECT” (J Med Chem, 1993).

Key:
Rattus norvegicus [1] = species: Rattus norvegicus; assay type: functional, Striatum, Membrane
Rattus norvegicus [2] = species: Rattus norvegicus; assay type: functional, Striatum, Membrane; remark: listed apart in the source
D(2) dopamine receptor = D(2) dopamine receptor (Rattus norvegicus, UniProt P61169); test: Inhibition constant against dopamine receptor D2 in rat
Method in brief: (§1)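 Filtered on protamine-pretreated (0.2%) GF/B filters, washed with cold 50 mM Tris-HCl pH 7.4, gamma-counted. Nonspecific binding defined with 10 μM (+)-butaclamol. Scatchard and competition data fitted by iterative nonlinear least squares.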

Rattus norvegicus [3] = species: Rattus norvegicus; test: Inhibition constant on radiolabeled [125I]FIDA1 binding to rat striatal membranes; parameters: species or system Striatum, Membrane
Method in brief: as §1

Rattus norvegicus [4] = species: Rattus norvegicus; test: Inhibition constant on radiolabeled [125I]FIDA2 binding to rat striatal membranes; parameters: species or system Striatum, Membrane
Method in brief: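 Rat striatal membrane homogenate (40–60 μg protein) incubated with 125I-labeled ligand ± competitors in 0.2 mL assay buffer, 15 min at 37 °C with stirring. Filtered on protamine-pretreated (0.2%) GF/B filters, washed with cold 50 mM Tris-HCl pH 7.4, gamma-counted. Nonspecific binding defined with 10 μM (+)-butaclamol. Scatchard and competition data fitted by iterative nonlinear least squares.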

Chain of D(2) dopamine receptor (P61169 whole entry): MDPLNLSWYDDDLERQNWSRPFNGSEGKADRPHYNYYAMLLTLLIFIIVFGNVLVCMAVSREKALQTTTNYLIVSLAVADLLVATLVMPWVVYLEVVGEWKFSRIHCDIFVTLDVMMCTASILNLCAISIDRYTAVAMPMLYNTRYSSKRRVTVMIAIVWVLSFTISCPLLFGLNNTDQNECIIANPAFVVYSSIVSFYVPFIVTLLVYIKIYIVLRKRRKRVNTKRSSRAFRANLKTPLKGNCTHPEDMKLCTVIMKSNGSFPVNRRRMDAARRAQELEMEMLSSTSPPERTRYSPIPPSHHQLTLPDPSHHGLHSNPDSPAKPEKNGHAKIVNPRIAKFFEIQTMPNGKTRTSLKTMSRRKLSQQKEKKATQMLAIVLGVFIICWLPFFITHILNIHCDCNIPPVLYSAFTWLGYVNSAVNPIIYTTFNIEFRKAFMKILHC

Question: With `CC(C)(C)[C@@]1(O)CCN2C[C@@H]3c4ccccc4CCc4cccc(c43)[C@H]2C1` as the molecule, how does the Ki (Rattus norvegicus [1]) read?
Answer: 0.4 nM

Question: And the Ki (Rattus norvegicus [2])?
Answer: 1.05 nM

Question: For `CCN1CCC[C@@H]1CNC(=O)c1cccc(OC)c1OCCF`, which Ki (D(2) dopamine receptor) is on record?
Answer: 13 nM

Question: Which Ki (D(2) dopamine receptor) does the source give for `CCN1CCC[C@H]1CNC(=O)c1cc(CCCF)cc(OC)c1OC` here?
Answer: 0.02 nM

Question: How did the Ki (D(2) dopamine receptor) turn out when `CCN1CCC[C@H]1CNC(=O)c1cc(I)cc2c1OCC2` was run?
Answer: 0.106 nM

Question: With `COc1cc(Br)cc(C(=O)NC[C@@H]2CCCN2Cc2ccc(F)cc2)c1OC` as the molecule, how does the Ki (D(2) dopamine receptor) read?
Answer: 0.147 nM

Question: Which Ki (Rattus norvegicus [1]) does the source give for `CN1[C@@H]2CC[C@H]1C[C@@H](OC(=O)C(CO)c1ccccc1)C2` (some centres not stated) [ATROPINE] here?
Answer: > 10000 nM

Question: What about the Ki (Rattus norvegicus [2]) of the same molecule?
Answer: > 10000 nM

Question: `CCN1CCC[C@H]1CNC(=O)c1cc(I)cc(OC)c1OC` [EPIDEPRIDE] was tested. Which Ki (D(2) dopamine receptor) did it give?
Answer: 0.025 nM

Question: With `CCc1cc(Cl)c(OC)c(C(=O)NC[C@@H]2CCCN2CC)c1O` [ETICLOPRIDE] as the molecule, how does the Ki (Rattus norvegicus [3]) read?
Answer: 0.014 nM

Question: And the Ki (Rattus norvegicus [4])?
Answer: 0.06 nM

Question: Which Ki (D(2) dopamine receptor) does the source give for `CCN1CCC[C@H]1CNC(=O)c1cc(I)ccc1OC` [IODOPRIDE] here?
Answer: 3 nM

Question: With `CCN1CCC[C@H]1CNC(=O)c1c(OC)ccc(S(N)(=O)=O)c1I` [IODOSULPIRIDE] as the molecule, how does the Ki (D(2) dopamine receptor) read?
Answer: 1.5 nM

Question: `CCN1CCC[C@H]1CNC(=O)c1c(OC)ccc(I)c1O` [IOLOPRIDE] was tested. Which Ki (D(2) dopamine receptor) did it give?
Answer: 0.43 nM

Question: For `CCN1CCC[C@H]1CNC(=O)c1c(O)c(I)cc(OC)c1OC` [IOXIPRIDE], which Ki (D(2) dopamine receptor) is on record?
Answer: 0.019 nM

Question: With `C=CCN1CC[C@]23c4c5ccc(O)c4O[C@H]2C(=O)CC[C@@]3(O)[C@H]1C5` [NALOXONE] as the molecule, how does the Ki (Rattus norvegicus [1]) read?
Answer: > 10000 nM

Question: What about the Ki (Rattus norvegicus [2]) of the same molecule?
Answer: > 10000 nM

Question: How did the Ki (Rattus norvegicus [1]) turn out when `CCCN1CCC[C@@H]2Cc3n[nH]cc3C[C@H]21` [QUINPIROLE] was run?
Answer: 8000 nM

Question: For `CCN1CCC[C@H]1CNC(=O)c1c(O)c(Cl)cc(Cl)c1OC` [RACLOPRIDE], which Ki (Rattus norvegicus [3]) is on record?
Answer: 2.31 nM

Question: What about the Ki (Rattus norvegicus [4]) of the same molecule?
Answer: 5 nM

Question: How did the Ki (Rattus norvegicus [2]) turn out when `NCCc1c[nH]c2ccc(O)cc12` [SEROTONIN] was run?
Answer: > 5000 nM

Question: Which Ki (Rattus norvegicus [1]) does the source give for `COC(=O)[C@@H]1[C@H]2C[C@H]3c4[nH]c5ccccc5c4CCN3C[C@@H]2CC[C@@H]1O` [YOHIMBINE] here?
Answer: 505 nM
